Test results as given in ChEMBL document CHEMBL4229488, “Secondary carbamate linker can facilitate the sustained release of dopamine from brain-targeted prodrug” (Bioorg Med Chem Lett, 2018).

How the values were obtained:
[1] = Stability in pH 7.4 isotonic tris buffer assessed as parent compound remaining after 6 hrs by HPLC analysis; type: physicochemical; conditions: read-out: Stability
Outline: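 Chemical hydrolysis was run at 37 °C in isotonic Tris-HCl buffer at pH 7.4. The percentage of intact parent was measured after 6 h.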

[2] = Half-life in human in presence of AADC inhibitor carbidopa; type: ADME, organism-based; conditions: in vivo
[3] = Half-life in human in presence of COMT inhibitor entacapone; type: ADME, organism-based; conditions: in vivo
[4] = Half life in 10% rat liver homogenate by HPLC method; type: ADME, tissue-based
Outline: (§1)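 Conversion of the compound was followed at 37 °C in 10% rat liver homogenate. The intact parent was tracked over time up to 6 h, and half-life or the percentage remaining at 6 h was taken from this.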

[5] = target: T1, Large neutral amino acids transporter small subunit 1 (Homo sapiens, UniProt Q01650); assay: Inhibition of LAT1-mediated [14C]-L-leucine uptake in human MCF7 cells after 5 mins by liquid scintillation counting method; type: cell-based
T1 sequence (Q01650 whole entry): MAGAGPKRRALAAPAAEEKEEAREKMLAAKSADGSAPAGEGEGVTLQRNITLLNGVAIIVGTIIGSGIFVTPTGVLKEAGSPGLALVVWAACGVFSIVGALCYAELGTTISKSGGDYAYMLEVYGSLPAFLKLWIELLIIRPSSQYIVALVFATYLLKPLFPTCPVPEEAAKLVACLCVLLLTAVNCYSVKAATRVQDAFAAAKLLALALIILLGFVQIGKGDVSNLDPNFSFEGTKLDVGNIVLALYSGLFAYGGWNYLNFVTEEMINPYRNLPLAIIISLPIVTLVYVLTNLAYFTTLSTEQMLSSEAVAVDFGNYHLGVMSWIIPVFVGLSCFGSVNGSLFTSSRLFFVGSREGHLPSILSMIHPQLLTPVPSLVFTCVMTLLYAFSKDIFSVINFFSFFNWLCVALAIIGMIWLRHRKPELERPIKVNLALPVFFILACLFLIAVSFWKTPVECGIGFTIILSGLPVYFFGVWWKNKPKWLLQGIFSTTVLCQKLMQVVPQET

[6] = target: T1, Large neutral amino acids transporter small subunit 1; assay: Drug uptake in human MCF7 cells assessed as LAT1-mediated drug transportation rate at 3.125 to 100 uM after 10 mins by LC-MS analysis; type: ADME, cell-based; conditions: mcf7, 10 min
[7] = Stability in 10% rat liver homogenates assessed as parent compound remaining after 6 hrs by HPLC analysis; type: ADME, tissue-based; conditions: for remaining at 6 h: 10% rat liver homogenate, read-out: Stability; outline: as §1
[8] = target: T1, Large neutral amino acids transporter small subunit 1; assay: Drug uptake in human MCF7 cells assessed as LAT1-mediated drug transportation rate at 25 to 50 uM after 10 mins by LC-MS analysis; type: ADME, cell-based; conditions: mcf7, 10 min
[9] = Stability in 75% rat plasma assessed as parent compound remaining after 6 hrs by HPLC analysis; type: ADME, cell-free; conditions: read-out: Stability
Outline: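 Incubated at 37 °C in 75% rat plasma, alongside isotonic Tris-HCl buffer (pH 7.4) and 10% rat liver homogenate. The read-out was the percentage of intact parent compound after 6 h, taken as conversion to dopamine.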

## N[C@@H](Cc1ccc(O)c(O)c1)C(=O)O [LEVODOPA]
[1]
  remaining at 6 h: 99.8 to 103%
[2]
  half-life: 60 min
[3]
  half-life: 30 to 90 min
[4]
  half-life: 15.5 min
[5]
  IC50: 100 µM
  inhibition: Dose-dependent effect
[6]
  Vmax: 2.6 nmol/mg/min
[7]; tissue homogenate, 6 h
  Stability: Unstable

## Cl.NC(Cc1cccc(C(=O)NCCc2ccc(O)c(O)c2)c1)C(=O)O (stereo not given)
[1]
  remaining at 6 h: 83.2 to 83.7%
[8]
  Vmax: < 3 pmol/mg/min
[9]
  remaining at 6 h: 57.4 to 62.7%
[5]
  IC50: 32.4 µM
  inhibition: Dose-dependent effect
[7]
  remaining at 6 h: 47.7 to 51.9%

## Cl.N[C@@H](Cc1ccc(OC(=O)NCCc2ccc(O)c(O)c2)cc1)C(=O)O
[1]
  remaining at 6 h: 78.1 to 93.1%
[8]
  Vmax: < 3 pmol/mg/min
[9]
  remaining at 6 h: 40.5 to 60.5%
[5]
  IC50: 27.7 µM
  inhibition: Dose-dependent effect
[7]
  remaining at 6 h: 63.2 to 66.5%
